# Source: ChEMBL document CHEMBL4014346, “Lead Optimization Generates CYP11B1 Inhibitors of Pyridylmethyl Isoxazole Type with Improved Pharmacological Profile for the Treatment of Cushing's Disease” (J Med Chem, 2017)
# pIC50: −log10 of the molar value.
# How the values were obtained:
# [1] = target: T1, Cytochrome P450 11B2, mitochondrial (Homo sapiens, UniProt P19099); test: Inhibition of human CYP11B2 expressed in hamster V79MZ cells using [1,2-3H]-11-deoxycorticosterone as substrate after 6 hrs by HPLC analysis; type: ADME, cell-based
# T1 sequence (P19099 whole entry): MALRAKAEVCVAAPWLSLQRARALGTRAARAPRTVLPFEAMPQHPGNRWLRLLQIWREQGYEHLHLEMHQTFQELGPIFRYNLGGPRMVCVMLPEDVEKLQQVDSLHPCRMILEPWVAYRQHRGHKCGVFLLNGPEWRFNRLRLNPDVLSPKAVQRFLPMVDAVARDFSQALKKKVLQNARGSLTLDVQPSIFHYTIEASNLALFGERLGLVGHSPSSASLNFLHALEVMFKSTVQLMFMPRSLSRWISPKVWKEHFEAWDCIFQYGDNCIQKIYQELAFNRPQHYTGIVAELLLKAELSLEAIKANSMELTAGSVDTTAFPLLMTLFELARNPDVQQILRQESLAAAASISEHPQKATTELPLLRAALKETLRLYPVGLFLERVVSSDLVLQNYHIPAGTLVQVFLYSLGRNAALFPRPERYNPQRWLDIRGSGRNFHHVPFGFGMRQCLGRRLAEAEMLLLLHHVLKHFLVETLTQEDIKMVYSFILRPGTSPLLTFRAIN
# Outline: (§1)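 V79MZ cells expressing recombinant human CYP11B1 or CYP11B2, or rat CYP11B1, incubated with [1,2-³H]-11-deoxycorticosterone (100 nM) and inhibitor over a range of concentrations; ketoconazole as reference.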
# [2] = Selectivity ratio of IC50 for human CYP11B2 expressed in hamster V79MZ cells to IC50 for human CYP11B1 expressed in hamster V79MZ cells; outline: as §1
# [3] = target: T2, Cytochrome P450 11B1, mitochondrial (Homo sapiens, UniProt P15538); test: Inhibition of human CYP11B1 expressed in hamster V79MZ cells using [1,2-3H]-11-deoxycorticosterone as substrate after 6 hrs by HPLC analysis; type: cell-based; outline: as §1
# T2 sequence (P15538 whole entry): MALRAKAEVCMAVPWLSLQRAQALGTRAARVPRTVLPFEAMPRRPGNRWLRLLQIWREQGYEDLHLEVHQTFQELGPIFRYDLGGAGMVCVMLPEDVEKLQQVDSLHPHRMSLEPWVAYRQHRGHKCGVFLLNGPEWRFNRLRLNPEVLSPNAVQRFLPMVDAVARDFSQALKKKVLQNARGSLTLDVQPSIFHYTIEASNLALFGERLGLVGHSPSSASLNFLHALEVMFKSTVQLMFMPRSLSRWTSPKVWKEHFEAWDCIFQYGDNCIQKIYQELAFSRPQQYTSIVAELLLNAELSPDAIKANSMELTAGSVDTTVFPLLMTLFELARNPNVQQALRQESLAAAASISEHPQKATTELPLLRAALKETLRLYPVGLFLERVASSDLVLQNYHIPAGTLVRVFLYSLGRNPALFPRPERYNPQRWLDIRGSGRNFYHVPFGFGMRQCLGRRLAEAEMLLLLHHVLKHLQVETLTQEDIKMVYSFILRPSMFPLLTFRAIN
# [4] = target: T3, Cytochrome P450 11B1, mitochondrial (Rattus norvegicus, UniProt P15393); test: Inhibition of CYP11B1 in Sprague-Dawley rat adrenal tissue using 11-deoxycorticosterone as substrate after 4 hrs by SPA
# T3 sequence (P15393 whole entry): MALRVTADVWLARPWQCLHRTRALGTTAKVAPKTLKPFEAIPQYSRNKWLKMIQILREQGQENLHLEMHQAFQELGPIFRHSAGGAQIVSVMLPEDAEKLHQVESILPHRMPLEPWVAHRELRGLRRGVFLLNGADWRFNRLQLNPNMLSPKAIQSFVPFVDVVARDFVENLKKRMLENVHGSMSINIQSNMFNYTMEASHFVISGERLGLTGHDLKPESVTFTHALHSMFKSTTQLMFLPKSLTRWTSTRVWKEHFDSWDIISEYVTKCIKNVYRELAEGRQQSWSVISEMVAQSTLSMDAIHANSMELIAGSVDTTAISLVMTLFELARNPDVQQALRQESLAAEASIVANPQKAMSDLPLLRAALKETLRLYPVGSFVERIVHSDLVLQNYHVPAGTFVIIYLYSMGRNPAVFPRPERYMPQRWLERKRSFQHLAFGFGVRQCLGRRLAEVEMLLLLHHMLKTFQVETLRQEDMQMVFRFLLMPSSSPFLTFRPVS
# [5] = Half life in rat liver S9 fractions at 1 uM in presence of NADPH/UDPGA by LC-MS/MS analysis; type: ADME, tissue-based
# Outline: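 Samples taken at 0, 5, 15 and 60 min, stopped with cold acetonitrile containing internal standard. Remaining parent measured by LC-MS/MS.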
compound,measurement,setting,value
Cc1cncc(Cc2ccc(NC3CC3)nc2)c1,pIC50,[1],7.49
same,Ratio IC50,[2],8
same,pIC50,[3],8.40
Cc1cncc(Cc2ccc(S(=O)(=O)c3ccccc3F)nc2)c1,pIC50,[1],7.77
same,Ratio IC50,[2],9
same,pIC50,[3],8.70
Cc1cncc(Cc2ccc(N3CCOCC3)nc2)c1,pIC50,[1],7.05
same,Ratio IC50,[2],4
same,pIC50,[3],7.66
c1ccc(-c2ncc(Cn3ccnc3)s2)cc1,pIC50,[1],6.34
same,Ratio IC50,[2],7
same,pIC50,[3],7.21
Cc1cncc(Cc2ccc(Sc3ccccc3)nc2)c1,pIC50,[1],7.52
same,Ratio IC50,[2],6
same,pIC50,[3],8.30
CC(C)(C(=O)c1cccnc1)c1cccnc1 [METYRAPONE],pIC50,[4],5.30
same,half-life at 1 µM,[5],12 min
Cc1cncc(Cc2ccc(S(=O)(=O)c3ccccc3)nc2)c1,pIC50,[1],6.76
same,Ratio IC50,[2],9
same,pIC50,[3],7.70
Cc1cncc(Cc2ccc(-c3ccccc3F)nc2)c1,pIC50,[1],7.57
same,Ratio IC50,[2],9
same,pIC50,[3],8.52
Cn1nc(-c2ccccc2)cc1Cn1ccnc1,pIC50,[1],6.67
same,Ratio IC50,[2],4
same,pIC50,[3],7.24
c1ccc(-c2cc(Cn3ccnc3)on2)cc1,pIC50,[1],5.88
same,Ratio IC50,[2],9
same,pIC50,[3],6.83
Cc1cncc(Cc2ccc(-c3ccoc3)nc2)c1,pIC50,[1],7.55
same,Ratio IC50,[2],7
same,pIC50,[3],8.40
Cc1cncc(Cc2cc(-c3ccccc3)nn2C)c1,pIC50,[1],8.22
same,Ratio IC50,[2],6
same,pIC50,[3],9.00
Cc1cncc(Cc2cc(-c3ccccc3)n[nH]2)c1,pIC50,[1],6.23
same,Ratio IC50,[2],4
same,pIC50,[3],6.86
Cc1cncc(Cc2csnc2-c2ccccc2)c1,pIC50,[1],6.82
same,Ratio IC50,[2],3
same,pIC50,[3],7.32
c1ccc(-c2ncc(Cn3ccnc3)o2)cc1,pIC50,[1],6.28
same,Ratio IC50,[2],4
same,pIC50,[3],6.82
Cc1cncc(Cc2ccc(-c3cnn(C)c3)nc2)c1,pIC50,[1],6.74
same,Ratio IC50,[2],4
same,pIC50,[3],7.38
c1ccc(-c2nscc2Cn2ccnc2)cc1,pIC50,[1],6.76
same,Ratio IC50,[2],3
same,pIC50,[3],7.24
Cn1c(Cn2ccnc2)cnc1-c1ccccc1,pIC50,[1],6.29
same,Ratio IC50,[2],1
same,pIC50,[3],6.29
c1ccc(-c2cc(Cn3ccnc3)sn2)cc1,pIC50,[1],6.92
same,Ratio IC50,[2],9
same,pIC50,[3],7.85
Cc1cncc(Cc2cnc(-c3ccccc3)o2)c1,pIC50,[1],6.94
same,Ratio IC50,[2],8
same,pIC50,[3],7.85
Cc1cncc(Cc2ccc(-c3ccnn3C)nc2)c1,pIC50,[1],7.01
same,Ratio IC50,[2],6
same,pIC50,[3],7.80
Cc1cncc(Cc2ccc(-c3cccc(NS(C)(=O)=O)c3)nc2)c1,pIC50,[1],7.80
same,Ratio IC50,[2],8
same,pIC50,[3],8.70
Cc1cncc(Cc2ccc(Sc3ccccc3F)nc2)c1,pIC50,[1],7.62
same,Ratio IC50,[2],8
same,pIC50,[3],8.52
Cc1cncc(Cc2cc(-c3ccccc3)ns2)c1,pIC50,[1],8.10
same,Ratio IC50,[2],8
same,pIC50,[3],9.00
Cc1cncc(Cc2cnc(-c3ccccc3)s2)c1,pIC50,[1],7.62
same,Ratio IC50,[2],3
same,pIC50,[3],8.05
c1ccc(-c2ncc(Cn3ccnc3)[se]2)cc1,pIC50,[1],6.18
same,Ratio IC50,[2],6
same,pIC50,[3],6.98
